Data: ChEMBL document CHEMBL4765433, “From methylene bridged diindole to carbonyl linked benzimidazoleindole: Development of potent and metabolically stable PCSK9 modulators” (Eur J Med Chem, 2020)
Active and inactive are the calls of the source. The calls are words filed in the database; no cut-off is given here.

How the values were obtained:
[1] = Half life in mouse liver microsomes measured after 60 mins in presence of NADPH by LC-MS/MS analysis; type: ADME, Microsome; details: 1 h
[2] = Half life in human liver microsomes measured after 60 mins in presence of NADPH by LC-MS/MS analysis; type: ADME, Microsome; details: 1 h
[3] = Intrinsic clearance in mouse liver microsomes measured after 60 mins in presence of NADPH by LC-MS/MS analysis; type: ADME, Microsome; details: for microsomal intrinsic clearance: microsomes, 1 h
[4] = Intrinsic clearance in human liver microsomes measured after 60 mins in presence of NADPH by LC-MS/MS analysis; type: ADME, Microsome; details: 1 h
[5] = Intrinsic clearance in rat liver microsomes measured after 60 mins in presence of NADPH by LC-MS/MS analysis; type: ADME, Microsome; details: for Intrinsic clearance in rat liver microsomes: 1 h
[6] = target: T1, Proprotein convertase subtilisin/kexin type 9 (Homo sapiens, UniProt Q8NBP7); test: Modulation of PCSK9 in human HepG2 cells assessed as reduction in PCSK9 expression at 1 uM incubated for 24 hrs prior to compound washout followed by compound addition and measured after 24 hrs by ELISA; type: cell-based; set-up: scale not given: the % may be the effect or the level left; details: filed as modulator, time 48.0 hrs
Summary of the method: (§1)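 HepG2 cells grown to 90% confluence and plated at 1X105 cells/well, then left to settle overnight. Medium replaced with dose medium containing compound or DMSO vehicle for 24 h, refreshed with the same medium, then incubated 24 h more. Medium collected after centrifugation. PCSK9 measured by sandwich ELISA with TMB read-out at 450 nm. Values normalized to vehicle, mean of n = 3.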

[7] = Half life in rat liver microsomes measured after 60 mins in presence of NADPH by LC-MS/MS analysis; type: ADME, Microsome; details: 1 h
HepG2 = test: Cytotoxicity against human HepG2 cells assessed as reduction in cell viability at <=10 uM by MTT assay; type: cell-based
[8] = target: T1, Proprotein convertase subtilisin/kexin type 9; test: Modulation of PCSK9 in human HepG2 cells assessed as reduction in PCSK9 expression at 100 nM incubated for 24 hrs prior to compound washout followed by compound addition and measured after 24 hrs by ELISA; type: cell-based; set-up: scale not given: the % may be the effect or the level left; details: time 48.0 hrs; summary of the method: as §1
[9] = target: T1, Proprotein convertase subtilisin/kexin type 9; test: Modulation of PCSK9 in human HepG2 cells assessed as reduction in PCSK9 expression at 10 nM incubated for 24 hrs prior to compound washout followed by compound addition and measured after 24 hrs by ELISA; type: cell-based; set-up: scale not given: the % may be the effect or the level left; details: time 48.0 hrs; summary of the method: as §1
[10] = target: T1, Proprotein convertase subtilisin/kexin type 9; test: Modulation of PCSK9 in human HepG2 cells assessed as reduction in PCSK9 expression incubated for 24 hrs prior to compound washout followed by compound addition and measured after 24 hrs by ELISA; type: cell-based; summary of the method: as §1
[11] = target: T1, Proprotein convertase subtilisin/kexin type 9; test: Modulation of PCSK9 in human HepG2 cells assessed as reduction in PCSK9 expression at 10 to 100 nM incubated for 24 hrs prior to compound washout followed by compound addition and measured after 24 hrs by ELISA; type: cell-based; details: filed as modulator, dose 10-100 nM, time 48.0 hrs
Summary of the method: (§2)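 HepG2 cells grown to 90% confluence, plated at 1X105 cells/well and left overnight. Medium then replaced with compound- or vehicle (DMSO)-containing dose medium, refreshed at 24 h, collected after a further 24 h. Secreted PCSK9 measured by sandwich ELISA with TMB read-out at 450 nm. Values normalized to DMSO group, mean of n = 3 ± SD.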

[12] = target: T1, Proprotein convertase subtilisin/kexin type 9; test: Modulation of PCSK9 in human HepG2 cells assessed as reduction in PCSK9 expression at 1 to 10 uM incubated for 24 hrs prior to compound washout followed by compound addition and measured after 24 hrs by ELISA; type: cell-based; details: filed as modulator, dose 1-10 µM, time 48.0 hrs; summary of the method: as §2
[13] = Half life in BTBR mouse at 6 mg/kg, ip administered as single dose by LC-MS/MS analysis; type: ADME, organism-based; details: in vivo
Summary of the method: (§3)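 Mice given a single intraperitoneal dose of 6 mg/kg. Formulation: DMSO (10 %) and Tween 80 (10 %) in PBS (80 %). Plasma samples collected and analysed by LC-MS/MS. AUC is total exposure after the single dose, Cmax is maximum plasma concentration, and T1/2 is half-life.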

[14] = AUC (0 to infinity) in BTBR mouse at 6 mg/kg, ip administered as single dose by LC-MS/MS analysis; type: ADME, organism-based; set-up: time infinity, route intraperitoneal, dose 6 mg/kg; details: in vivo; summary of the method: as §3
[15] = Cmax in BTBR mouse at 6 mg/kg, ip administered as single dose by LC-MS/MS analysis; type: ADME, organism-based; set-up: route intraperitoneal, dose 6 mg/kg; details: in vivo; summary of the method: as §3
[16] = liver microsomes, read-out: CLH

T1 sequence (Q8NBP7 31-152 limits assumed): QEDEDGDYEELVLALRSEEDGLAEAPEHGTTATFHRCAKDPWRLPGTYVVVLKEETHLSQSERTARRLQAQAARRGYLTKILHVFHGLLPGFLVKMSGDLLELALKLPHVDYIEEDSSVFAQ
T1 sequence (Q8NBP7 153-692 limits assumed): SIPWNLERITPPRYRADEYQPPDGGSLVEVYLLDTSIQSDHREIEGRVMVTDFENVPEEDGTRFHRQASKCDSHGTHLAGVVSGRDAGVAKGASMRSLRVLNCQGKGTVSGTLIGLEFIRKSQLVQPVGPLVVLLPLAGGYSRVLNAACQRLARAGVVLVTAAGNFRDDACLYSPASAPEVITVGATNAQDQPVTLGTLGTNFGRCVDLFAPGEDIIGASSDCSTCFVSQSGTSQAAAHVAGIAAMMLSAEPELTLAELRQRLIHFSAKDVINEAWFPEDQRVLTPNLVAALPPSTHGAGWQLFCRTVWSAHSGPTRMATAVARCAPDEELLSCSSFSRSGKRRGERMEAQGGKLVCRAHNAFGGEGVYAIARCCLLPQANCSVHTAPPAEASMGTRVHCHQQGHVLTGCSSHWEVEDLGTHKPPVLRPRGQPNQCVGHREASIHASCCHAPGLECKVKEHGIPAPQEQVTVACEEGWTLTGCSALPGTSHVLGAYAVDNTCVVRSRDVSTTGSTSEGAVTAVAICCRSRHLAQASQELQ

## Fc1ccc2[nH]c(Cc3c[nH]c4c(F)cccc34)cc2c1
[1]
  t1/2: 16.5 min
[2]
  t1/2: 63.9 min
[3]
  microsomal intrinsic clearance: 83.9 µL/min/mg
[4]
  CLH: 23 µL/min/mg
[5]
  Intrinsic clearance in rat liver microsomes: 60.7 µL/min/mg
[6]
  Activity: Active
[7]
  t1/2: 23.2 min

## Cn1c(C(=O)c2c[nH]c3cccc(F)c23)nc2ccc(F)cc21
HepG2
  Activity: Non-Toxic

## OCCn1c(Cc2c[nH]c3c(F)cccc23)nc2ccc(F)cc21
HepG2
  Activity: Non-Toxic

## Fc1ccc2nc(Cc3c[nH]c4c(F)cccc34)n(Cc3ccccc3)c2c1
HepG2
  Activity: Non-Toxic

## O=C(c1nc2c(F)cccc2[nH]1)c1c[nH]c2c(F)cccc12
HepG2
  Activity: Non-Toxic

## Cn1c(C(=O)c2c[nH]c3c(F)cccc23)nc2ccc(F)cc21
HepG2
  Activity: Non-Toxic
[8]
  Activity: 12.5%
[3]; [16]
  microsomal CLint: 41.7 µL/min/mg
[9]
  Activity: 35%
[5]; [16]
  microsomal CLint: 23 µL/min/mg
[10]
  EC50: 0.15 nM

## Cn1c(C(=O)c2c[nH]c3ccccc23)nc2ccc(F)cc21
HepG2
  Activity: Non-Toxic
[11]
  Activity: Active

## Fc1ccc2nc(Cc3c[nH]c4c(F)cccc34)n(Cc3ccncc3)c2c1
HepG2
  Activity: Non-Toxic

## Cn1c(C(=O)c2c[nH]c3cc(F)ccc23)nc2ccc(F)cc21
HepG2
  Activity: Non-Toxic

## CCCCn1cc(C(=O)c2nc3ccc(F)cc3n2C)c2cccc(F)c21
HepG2
  Activity: Non-Toxic
[10]
  EC50: 0.28 nM

## Cn1c(Cc2c[nH]c3c(F)cccc23)nc2ccc(F)cc21
HepG2
  Activity: Non-Toxic
[12]
  Activity: Active

## Cn1c(C(=O)c2cn(CCCN3CCOCC3)c3c(F)cccc23)nc2ccc(F)cc21
HepG2
  Activity: Non-Toxic
[10]
  EC50: 39.9 nM

## Cn1cc(C(=O)c2nc3ccc(F)cc3n2C)c2cccc(F)c21
HepG2
  Activity: Non-Toxic
[10]
  EC50: 1.21 nM

## O=C(c1cc2cc(F)ccc2[nH]1)c1c[nH]c2c(F)cccc12
[1]
  t1/2: 40.1 min
HepG2
  Activity: Non-Toxic
[13]
  half-life: 78.6 min
[3]
  microsomal intrinsic clearance: 34.6 µL/min/mg
[14]
  AUC(0-inf): 610 ng·h/mL
[15]
  Cmax: 323 ng/mL
[5]
  Intrinsic clearance in rat liver microsomes: 18.1 µL/min/mg
[6]
  Activity: Active
[7]
  t1/2: 76.9 min

## CC(C)Cn1c(Cc2c[nH]c3c(F)cccc23)nc2ccc(F)cc21
HepG2
  Activity: Non-Toxic

## Cn1c(C(=O)c2cn(S(=O)(=O)CCN3CCOCC3)c3c(F)cccc23)nc2ccc(F)cc21
HepG2
  Activity: Non-Toxic
[10]
  EC50: 0.69 nM

## [2H]C([2H])(c1nc2cc(F)ccc2[nH]1)c1c[nH]c2c(F)cccc12
[1]
  t1/2: 16.3 min
HepG2
  Activity: Non-Toxic
[3]
  microsomal intrinsic clearance: 85.2 µL/min/mg
[5]
  Intrinsic clearance in rat liver microsomes: 59.1 µL/min/mg
[7]
  t1/2: 23.5 min

## Cn1c(C(=O)c2c[nH]c3c(F)cccc23)nc2c(F)cccc21
HepG2
  Activity: Non-Toxic
[11]
  Activity: Active

## CC(C)(C)Cn1c(Cc2c[nH]c3c(F)cccc23)nc2ccc(F)cc21
HepG2
  Activity: Non-Toxic

## Cn1c(C(=O)c2c[nH]c3c(F)cccc23)nc2cccc(F)c21
HepG2
  Activity: Non-Toxic
[11]
  Activity: Active

## Fc1ccc2nc(Cc3c[nH]c4c(F)cccc34)n(CCc3ccccc3)c2c1
HepG2
  Activity: Non-Toxic

## Cn1c(C(=O)c2c[nH]c3c(F)cccc23)nc2ccccc21
HepG2
  Activity: Non-Toxic
[11]
  Activity: Active

## O=C(c1nc2ccc(F)cc2[nH]1)c1c[nH]c2c(F)cccc12
[1]
  t1/2: 30 min
HepG2
  Activity: Non-Toxic
[13]
  half-life: 98.4 min
[3]
  microsomal intrinsic clearance: 46.5 µL/min/mg
[14]
  AUC(0-inf): 696 ng·h/mL
[15]
  Cmax: 294 ng/mL
[5]
  Intrinsic clearance in rat liver microsomes: 29.4 µL/min/mg
[6]
  Activity: 90%
[7]
  t1/2: 47.8 min
[10]
  EC50: 2.46 nM

## Cn1c(C(=O)c2cn(S(=O)(=O)CCN3CCNCC3)c3c(F)cccc23)nc2ccc(F)cc21
HepG2
  Activity: Non-Toxic
[10]
  EC50: 161 nM

## Cn1c(C(=O)c2c[nH]c3c(F)cccc23)nc2cc(F)ccc21
HepG2
  Activity: Non-Toxic
[8]
  Activity: 11.9%
[9]
  Activity: 34.4%

## O=C(c1nc2ccccc2[nH]1)c1c[nH]c2ccccc12
[1]
  t1/2: 25.8 min
HepG2
  Activity: Non-Toxic
[3]
  microsomal intrinsic clearance: 54.6 µL/min/mg
[5]
  Intrinsic clearance in rat liver microsomes: 33.1 µL/min/mg
[7]
  t1/2: 42.4 min

## O=C(c1nc2ccc(F)cc2[nH]1)c1c[nH]c2ccccc12
HepG2
  Activity: Non-Toxic

## Cn1c(C(=O)c2c[nH]c3ccc(F)cc23)nc2ccc(F)cc21
HepG2
  Activity: Non-Toxic

## Fc1ccc2nc(Cc3c[nH]c4c(F)cccc34)[nH]c2c1
[1]
  t1/2: 7.1 min
HepG2
  Activity: Non-Toxic
[2]
  t1/2: 17.5 min
[3]
  microsomal intrinsic clearance: 194.9 µL/min/mg
[4]
  CLH: 79.4 µL/min/mg
[5]
  Intrinsic clearance in rat liver microsomes: 145.6 µL/min/mg
[6]
  Activity: Active
[7]
  t1/2: 9.5 min
[10]
  EC50: 348 nM

## Cn1c(C(=O)c2cn(CCN3CCOCC3)c3c(F)cccc23)nc2ccc(F)cc21
HepG2
  Activity: Non-Toxic
[10]
  EC50: 11 nM

## Cn1c(C(=O)c2cn(CCCCN3CCOCC3)c3c(F)cccc23)nc2ccc(F)cc21
HepG2
  Activity: Non-Toxic
[10]
  EC50: 88 nM

## O=C(c1nc2ccccc2[nH]1)c1c[nH]c2c(F)cccc12
HepG2
  Activity: Non-Toxic

## Fc1ccc2nc(Cc3c[nH]c4c(F)cccc34)n(Cc3cccnc3)c2c1
HepG2
  Activity: Non-Toxic
